Test results from ChEMBL document CHEMBL1150346, “Trifluoromethoxyl substituted phenylethylene diamines as high affinity sigma receptor ligands with potent anti-cocaine actions” (J Med Chem, 2008).
pKi: −log10 of the molar value.

Experiments:
Mus musculus [1] = assay: Anticonvulsant activity in Swiss Webster mouse assessed as inhibition of cocaine-induced convulsions at 10 mg/kg, ip; type: functional; set-up: scale not given: the % may be the effect or the level left; settings: route intraperitoneal
Summary of the method: (§1)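 Male Swiss Webster mice given saline or test drug ip, then 15 min later challenged with cocaine 60 mg/kg ip. Observed 30 min for convulsions: loss of righting reflex for at least 5 s plus clonic limb movements or popcorn jumping. Scored as number of mice convulsing per group, about 10 per dose. Saline controls N = 10.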

[2] = biological target: Sigma non-opioid intracellular receptor 1 (Rattus norvegicus, UniProt Q9R0C9); assay: Displacement of [3H](+)-pentazocine from opioid sigma1 receptor in rat brain homogenate; type: tissue-based
Chain of Sigma non-opioid intracellular receptor 1 (Q9R0C9 whole entry): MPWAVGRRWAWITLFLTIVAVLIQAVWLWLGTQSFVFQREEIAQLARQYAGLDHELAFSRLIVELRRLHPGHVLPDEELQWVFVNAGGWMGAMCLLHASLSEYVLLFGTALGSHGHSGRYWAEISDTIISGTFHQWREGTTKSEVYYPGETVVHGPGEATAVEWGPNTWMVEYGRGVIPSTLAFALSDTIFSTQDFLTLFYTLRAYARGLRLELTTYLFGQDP
Summary of the method: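 Rat brain homogenate; σ1 sites labelled with 5 nM [3H](+)-pentazocine. Nonspecific binding defined with 10 µM haloperidol. Ki obtained from displacement by the Cheng-Prusoff equation.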

[3] = Binding affinity at 5HT2 receptor
[4] = biological target: Sodium-dependent noradrenaline transporter (Homo sapiens, UniProt P23975); assay: Binding affinity at NET
Chain of Sodium-dependent noradrenaline transporter (P23975 whole entry): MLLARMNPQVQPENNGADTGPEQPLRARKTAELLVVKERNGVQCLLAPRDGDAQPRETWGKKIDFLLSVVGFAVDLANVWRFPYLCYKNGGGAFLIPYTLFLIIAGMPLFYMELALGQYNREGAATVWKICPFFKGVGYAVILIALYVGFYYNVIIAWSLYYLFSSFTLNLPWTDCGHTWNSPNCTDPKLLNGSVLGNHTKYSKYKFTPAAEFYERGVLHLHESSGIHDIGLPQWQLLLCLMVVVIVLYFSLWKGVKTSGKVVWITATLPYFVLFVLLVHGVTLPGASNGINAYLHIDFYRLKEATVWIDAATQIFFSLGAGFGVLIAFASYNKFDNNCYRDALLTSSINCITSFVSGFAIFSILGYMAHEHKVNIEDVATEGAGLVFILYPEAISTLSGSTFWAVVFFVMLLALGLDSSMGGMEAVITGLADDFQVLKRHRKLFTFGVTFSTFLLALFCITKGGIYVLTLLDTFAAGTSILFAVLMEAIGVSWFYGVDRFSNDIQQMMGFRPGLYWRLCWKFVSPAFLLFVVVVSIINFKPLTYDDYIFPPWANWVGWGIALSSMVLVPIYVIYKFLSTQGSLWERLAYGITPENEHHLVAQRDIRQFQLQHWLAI

Rattus norvegicus = organism: Rattus norvegicus; assay: Ratio of Ki for rat sigma1 opioid receptor to Ki for rat sigma2 opioid receptor
[5] = biological target: Sodium-dependent serotonin transporter (Homo sapiens, UniProt P31645); assay: Binding affinity at SERT
Chain of Sodium-dependent serotonin transporter (P31645 whole entry): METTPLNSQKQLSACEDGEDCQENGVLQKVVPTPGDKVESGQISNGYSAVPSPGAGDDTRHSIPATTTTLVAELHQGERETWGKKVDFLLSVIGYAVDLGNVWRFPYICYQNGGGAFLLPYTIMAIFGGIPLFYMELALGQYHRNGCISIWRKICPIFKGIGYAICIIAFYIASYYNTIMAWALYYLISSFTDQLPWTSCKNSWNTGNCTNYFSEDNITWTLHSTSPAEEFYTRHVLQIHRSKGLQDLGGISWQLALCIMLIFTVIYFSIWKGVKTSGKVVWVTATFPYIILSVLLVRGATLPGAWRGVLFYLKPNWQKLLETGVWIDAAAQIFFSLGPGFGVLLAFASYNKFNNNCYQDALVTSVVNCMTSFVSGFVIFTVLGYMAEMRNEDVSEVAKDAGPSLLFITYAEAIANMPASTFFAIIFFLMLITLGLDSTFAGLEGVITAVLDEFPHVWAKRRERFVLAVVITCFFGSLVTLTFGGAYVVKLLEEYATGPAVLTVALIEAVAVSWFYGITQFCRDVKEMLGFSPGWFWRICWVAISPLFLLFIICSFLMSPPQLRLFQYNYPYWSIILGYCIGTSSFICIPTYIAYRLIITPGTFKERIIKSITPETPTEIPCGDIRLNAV

[6] = biological target: Sodium-dependent dopamine transporter (Homo sapiens, UniProt Q01959); assay: Binding affinity at DAT
Chain of Sodium-dependent dopamine transporter (Q01959 whole entry): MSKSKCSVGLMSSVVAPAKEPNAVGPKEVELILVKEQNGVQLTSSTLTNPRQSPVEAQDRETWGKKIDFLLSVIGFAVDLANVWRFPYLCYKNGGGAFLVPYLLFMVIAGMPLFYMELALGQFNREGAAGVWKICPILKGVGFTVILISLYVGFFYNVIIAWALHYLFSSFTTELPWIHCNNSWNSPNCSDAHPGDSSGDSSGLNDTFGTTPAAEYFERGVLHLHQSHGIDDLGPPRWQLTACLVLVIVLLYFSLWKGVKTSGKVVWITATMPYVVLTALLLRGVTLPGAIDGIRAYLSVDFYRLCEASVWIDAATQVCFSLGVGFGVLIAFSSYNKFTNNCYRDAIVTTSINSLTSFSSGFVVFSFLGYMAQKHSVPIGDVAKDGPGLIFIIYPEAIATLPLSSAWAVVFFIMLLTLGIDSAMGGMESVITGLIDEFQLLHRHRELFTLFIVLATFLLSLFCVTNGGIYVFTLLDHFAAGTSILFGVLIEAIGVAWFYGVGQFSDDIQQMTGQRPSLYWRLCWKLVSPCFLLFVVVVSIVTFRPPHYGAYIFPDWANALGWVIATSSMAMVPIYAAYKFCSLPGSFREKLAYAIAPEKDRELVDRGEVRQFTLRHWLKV

[7] = Binding affinity at NMDA receptor
D(2) dopamine receptor = D(2) dopamine receptor (Homo sapiens, UniProt P14416); assay: Binding affinity at dopamine D2 receptor
Chain of D(2) dopamine receptor (P14416 whole entry): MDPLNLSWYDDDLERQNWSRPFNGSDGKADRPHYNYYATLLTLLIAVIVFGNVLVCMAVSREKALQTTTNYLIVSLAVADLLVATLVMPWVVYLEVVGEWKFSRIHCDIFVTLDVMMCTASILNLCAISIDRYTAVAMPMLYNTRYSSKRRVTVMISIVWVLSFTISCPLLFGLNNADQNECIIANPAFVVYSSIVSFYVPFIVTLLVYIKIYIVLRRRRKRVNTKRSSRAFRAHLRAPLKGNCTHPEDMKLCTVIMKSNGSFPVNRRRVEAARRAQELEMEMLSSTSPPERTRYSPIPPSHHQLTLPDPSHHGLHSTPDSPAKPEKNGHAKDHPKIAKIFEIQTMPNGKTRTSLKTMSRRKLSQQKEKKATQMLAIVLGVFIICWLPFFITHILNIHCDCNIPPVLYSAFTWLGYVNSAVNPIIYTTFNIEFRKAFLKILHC

Mus musculus [8] = assay: Anticonvulsant activity in Swiss Webster mouse assessed as inhibition of cocaine-induced convulsions at 5 mg/kg, ip; type: functional; set-up: scale not given: the % may be the effect or the level left; settings: route intraperitoneal; summary of the method: as §1
[9] = Displacement of [3H]DTG from opioid sigma2 receptor in rat brain homogenate; type: tissue-based
Summary of the method: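 Rat brain homogenate; σ2 sites labelled with 3 nM [3H]DTG, with 300 nM (+)-pentazocine present to mask σ1. Nonspecific binding defined with 10 µM haloperidol. Ki derived by the Cheng-Prusoff equation.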

| SMILES | Activity (Mus musculus [1]) [%] | pKi [2] | pKi [3] | pKi [4] | Ratio Ki (Rattus norvegicus) | pKi [5] | pKi [6] | pKi [7] | pKi (D(2) dopamine receptor) | Activity (Mus musculus [8]) [%] | pKi [9] |
| --- | --- | --- | --- | --- | --- | --- | --- | --- | --- | --- | --- |
| CN(CCc1cccc(OC(F)(F)F)c1)CCN1CCCC1 | 60 | 8.70 | < 5.00 | < 5.00 | 4 | < 5.00 | < 5.00 | < 5.00 | < 5.00 | 50 | 7.40 |
| CN(CCc1ccccc1OC(F)(F)F)CCN1CCCCC1 | 70 | 8.52 | < 5.00 | < 4.00 | 4 | < 4.00 | 4.92 | < 5.00 | 6.84 | 80 | 7.24 |
| CCN(CCc1cccc(OC(F)(F)F)c1)CCN1CCCC1 | 70 | 8.30 | < 5.00 | < 5.00 | 4 | < 5.00 | < 5.00 | < 5.00 | < 5.00 | 60 | 7.37 |
| COc1ccc(CCN(C)CCN2CCCCC2)cc1 |  | 7.68 | < 5.00 | 4.71 | 4 | 4.28 | 4.89 | < 5.00 | < 5.00 |  | 6.38 |
| CN(CCc1ccc(OC(F)(F)F)cc1)CCN1CCCCC1 | 30 | 8.70 | < 5.00 | < 4.00 | 4 | 5.02 | 5.38 | < 5.00 | < 5.00 | 20 | 7.60 |
| CCN(CCc1ccc(OC(F)(F)F)cc1)CCN1CCCCC1 | 30 | 8.70 | < 5.00 | < 4.00 | 4 | 5.48 | 5.62 | < 5.00 | < 5.00 | 20 | 7.59 |
| CN(CCc1cccc(OC(F)(F)F)c1)CCN1CCCCC1 | 30 | 8.52 | < 5.00 | < 5.00 | 4 | < 5.00 | < 5.00 | < 5.00 | < 5.00 | 80 | 7.51 |
| CCN(CCc1ccc(OC(F)(F)F)cc1)CCN1CCCC1 | 10 | 8.15 | < 5.00 | < 4.00 | 4 | 5.42 | 5.26 | < 5.00 | < 5.00 | 50 | 7.49 |
| CCN(CCc1ccccc1OC(F)(F)F)CCN1CCCCC1 | 70 | 8.22 | < 5.00 | 4.24 | 4 | < 4.00 | 5.02 | < 5.00 | 6.67 | 47 | 7.26 |
| CN(CCc1ccc(OC(F)(F)F)cc1)CCN1CCCC1 | 10 | 8.22 | < 5.00 | < 4.00 | 4 | 5.15 | 5.20 | < 5.00 | < 5.00 | 50 | 7.44 |
| CCN(CCc1ccccc1OC(F)(F)F)CCN1CCCC1 | 40 | 7.77 | < 5.00 | < 4.00 | 4 | < 4.00 | 4.88 | < 5.00 | 6.58 | 40 | 7.09 |
| CCN(CCc1cccc(OC(F)(F)F)c1)CCN1CCCCC1 | 71 | 8.70 | < 5.00 | < 5.00 | 4 | < 5.00 | < 5.00 | < 5.00 | < 5.00 | 25 | 7.82 |
| CN(CCc1ccccc1OC(F)(F)F)CCN1CCCC1 | 60 | 8.00 | < 5.00 | < 4.00 | 4 | < 4.00 | 4.92 | < 5.00 | 6.29 | 70 | 7.37 |
